Laboratory results as given in ChEMBL document CHEMBL4715736, “Identification of anticancer agents based on the thieno[2,3-b]pyridine and 1H-pyrazole molecular scaffolds” (2016).

Key:
Format in all cases: functional
[1] = test system: NCI/ADR-RES; assay: Growth inhibition of human NCI/ADR-RES cells incubated for 48 hrs by sulforhodamine B assay; settings: for CC50: read-out: LC50 (the source's name)
Outline: (§1)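 NCI60 panel at the NCI Developmental Therapeutics Program. Only compounds active in the 10 µM screen went to dose-response testing. GI50, the concentration giving 50% of maximal inhibition of proliferation, and TGI, the concentration giving total growth inhibition, were derived from the dose-response curves.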

[2] = test system: CAKI-1; assay: Growth inhibition of human CAKI-1 cells incubated for 48 hrs by sulforhodamine B assay; settings: for CC50: read-out: LC50 (the source's name)
Outline: (§2)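 NCI Developmental Therapeutics Program NCI60 panel. Compounds that were active in the 10 µM one-dose screen went on to dose–response testing. Growth at each concentration is expressed relative to untreated control (100%). GI50 (concentration giving 50% of maximal inhibition of proliferation) and TGI (concentration giving total growth inhibition) were derived from the curves.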

[3] = test system: LOX IMVI; assay: Growth inhibition of human LOX IMVI cells assessed as cell growth at 0.1 uM incubated for 48 hrs by sulforhodamine B assay relative to control; settings: read-out: Activity
[4] = test system: LOX IMVI; assay: Growth inhibition of human LOX IMVI cells assessed as cell growth at 0.01 uM incubated for 48 hrs by sulforhodamine B assay relative to control; settings: read-out: Activity
[5] = test system: SF-295; assay: Growth inhibition of human SF-295 cells assessed as cell growth at 100 uM incubated for 48 hrs by sulforhodamine B assay relative to control; settings: read-out: Activity
[6] = test system: NCI-H522; assay: Growth inhibition of human NCI-H522 cells assessed as cell growth at 0.01 uM incubated for 48 hrs by sulforhodamine B assay relative to control; settings: read-out: Activity
[7] = test system: PC-3; assay: Growth inhibition of human PC-3 cells assessed as cell growth at 1 uM incubated for 48 hrs by sulforhodamine B assay relative to control; settings: read-out: Activity
[8] = test system: HCT-15; assay: Growth inhibition of human HCT-15 cells assessed as cell growth at 0.01 uM incubated for 48 hrs by sulforhodamine B assay relative to control; settings: read-out: Activity
[9] = test system: SK-MEL-5; assay: Growth inhibition of human SK-MEL-5 cells incubated for 48 hrs by sulforhodamine B assay
Outline: (§3)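 NCI DTP 60-line human tumour panel. Dose-response curves were run only for ligands active in the initial 10 µM screen. GI50 (concentration giving 50% of maximal inhibition of proliferation) and TGI (concentration giving total growth inhibition) were derived from these curves.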

[10] = test system: U-251; assay: Growth inhibition of human U-251 cells assessed as cell growth at 0.1 uM incubated for 48 hrs by sulforhodamine B assay relative to control; settings: read-out: Activity
[11] = test system: M14; assay: Growth inhibition of human M14 cells assessed as cell growth at 0.1 uM incubated for 48 hrs by sulforhodamine B assay relative to control; settings: read-out: Activity
[12] = test system: NCI-H522; assay: Growth inhibition of human NCI-H522 cells incubated for 48 hrs by sulforhodamine B assay; outline: as §1
[13] = test system: MDA-MB-468; assay: Growth inhibition of human MDA-MB-468 cells incubated for 48 hrs by sulforhodamine B assay; settings: for CC50: read-out: LC50 (the source's name); outline: as §1
[14] = test system: MOLT-4; assay: Growth inhibition of human MOLT-4 cells assessed as cell growth at 1 uM incubated for 48 hrs by sulforhodamine B assay relative to control; settings: read-out: Activity
[15] = test system: MCF7; assay: Growth inhibition of human MCF7 cells assessed as cell growth at 1 uM incubated for 48 hrs by sulforhodamine B assay relative to control; settings: read-out: Activity
[16] = test system: T47D; assay: Growth inhibition of human T47D cells incubated for 48 hrs by sulforhodamine B assay; settings: for CC50: read-out: LC50 (the source's name); outline: as §3
[17] = test system: NCI-H23; assay: Growth inhibition of human NCI-H23 cells assessed as cell growth at 0.1 uM incubated for 48 hrs by sulforhodamine B assay relative to control; settings: read-out: Activity
[18] = test system: SK-OV-3; assay: Growth inhibition of human SK-OV-3 cells assessed as cell growth at 1 uM incubated for 48 hrs by sulforhodamine B assay relative to control; settings: read-out: Activity
[19] = test system: SR; assay: Growth inhibition of human SR cells assessed as cell growth at 0.1 uM incubated for 48 hrs by sulforhodamine B assay relative to control; settings: read-out: Activity
[20] = test system: NCI-H226; assay: Growth inhibition of human NCI-H226 cells assessed as cell growth at 1 uM incubated for 48 hrs by sulforhodamine B assay relative to control; settings: read-out: Activity
[21] = test system: OVCAR-3; assay: Growth inhibition of human OVCAR-3 cells assessed as cell growth at 1 uM incubated for 48 hrs by sulforhodamine B assay relative to control; settings: read-out: Activity
[22] = test system: SF-539; assay: Growth inhibition of human SF-539 cells assessed as cell growth at 1 uM incubated for 48 hrs by sulforhodamine B assay relative to control; settings: read-out: Activity
[23] = test system: Hs-578T; assay: Growth inhibition of human Hs-578T cells assessed as cell growth at 100 uM incubated for 48 hrs by sulforhodamine B assay relative to control; settings: read-out: Activity
[24] = test system: A549; assay: Growth inhibition of human A549/ATCC cells assessed as cell growth at 1 uM incubated for 48 hrs by sulforhodamine B assay relative to control; settings: read-out: Activity; outline: as §2
[25] = test system: KM12; assay: Growth inhibition of human KM12 cells assessed as cell growth at 100 uM incubated for 48 hrs by sulforhodamine B assay relative to control; settings: read-out: Activity
[26] = test system: HCT-116; assay: Growth inhibition of human HCT-116 cells incubated for 48 hrs by sulforhodamine B assay; outline: as §1
[27] = test system: MOLT-4; assay: Growth inhibition of human MOLT-4 cells assessed as cell growth at 0.1 uM incubated for 48 hrs by sulforhodamine B assay relative to control; settings: read-out: Activity
[28] = test system: PC-3; assay: Growth inhibition of human PC-3 cells assessed as cell growth at 0.1 uM incubated for 48 hrs by sulforhodamine B assay relative to control; settings: read-out: Activity
[29] = test system: SR; assay: Growth inhibition of human SR cells assessed as cell growth at 100 uM incubated for 48 hrs by sulforhodamine B assay relative to control; settings: read-out: Activity
[30] = test system: UO-31; assay: Growth inhibition of human UO-31 cells assessed as cell growth at 1 uM incubated for 48 hrs by sulforhodamine B assay relative to control; settings: read-out: Activity
[31] = test system: NCI-H322M; assay: Growth inhibition of human NCI-H322M cells assessed as cell growth at 0.1 uM incubated for 48 hrs by sulforhodamine B assay relative to control; settings: read-out: Activity
[32] = test system: MCF7; assay: Growth inhibition of human MCF7 cells assessed as cell growth at 0.01 uM incubated for 48 hrs by sulforhodamine B assay relative to control; settings: read-out: Activity
[33] = test system: HT-29; assay: Growth inhibition of human HT-29 cells assessed as cell growth at 1 uM incubated for 48 hrs by sulforhodamine B assay relative to control; settings: read-out: Activity
[34] = test system: SK-MEL-5; assay: Growth inhibition of human SK-MEL-5 cells assessed as cell growth at 0.01 uM incubated for 48 hrs by sulforhodamine B assay relative to control; settings: read-out: Activity
[35] = test system: SNB-75; assay: Growth inhibition of human SNB-75 cells assessed as cell growth at 0.1 uM incubated for 48 hrs by sulforhodamine B assay relative to control; settings: read-out: Activity

Structure (SMILES): Cc1cc(C)c(NC(=O)c2sc3nc4c(cc3c2N)CN(Cc2ccccc2)CC4)c(C)c1
- GI50 [1]: 1.64 µM
- TGI [1]: 6.24 µM
- CC50 [1]: > 100 µM
- GI50 [2]: 2.81 µM
- TGI [2]: > 100 µM
- CC50 [2]: > 100 µM
- growth at 0.1 µM [3]: 105%
- growth at 0.01 µM [4]: 99%
- growth at 100 µM [5]: -2%
- growth at 0.01 µM [6]: 96%
- growth at 1 µM [7]: 75%
- growth at 0.01 µM [8]: 93%
- GI50 [9]: 1.47 µM
- LC50 [9]: > 100 µM
- TGI [9]: 11.5 µM
- growth at 0.1 µM [10]: 96%
- growth at 0.1 µM [11]: 94%
- GI50 [12]: 1.6 µM
- LC50 [12]: > 100 µM
- TGI [12]: 6.83 µM
- GI50 [13]: 1.78 µM
- TGI [13]: 88.7 µM
- CC50 [13]: > 100 µM
- growth at 1 µM [14]: 96%
- growth at 1 µM [15]: 61%
- GI50 [16]: 2.62 µM
- TGI [16]: > 100 µM
- CC50 [16]: > 100 µM
- growth at 0.1 µM [17]: 103%
- growth at 1 µM [18]: 88%
- growth at 0.1 µM [19]: 103%
- growth at 1 µM [20]: 78%
- growth at 1 µM [21]: 76%
- growth at 1 µM [22]: 88%
- growth at 100 µM [23]: -3%
- growth at 1 µM [24]: 90%
- growth at 100 µM [25]: -9%
- GI50 [26]: 2.89 µM
- LC50 (concentration killing 50% of cells) [26]: 67.2 µM
- TGI [26]: 16 µM
- growth at 0.1 µM [27]: 98%
- growth at 0.1 µM [28]: 93%
- growth at 100 µM [29]: -16%
- growth at 1 µM [30]: 77%
- growth at 0.1 µM [31]: 97%
- growth at 0.01 µM [32]: 86%
- growth at 1 µM [33]: 90%
- growth at 0.01 µM [34]: 98%
- growth at 0.1 µM [35]: 94%

Structure (SMILES): COc1cccc(NC(=O)c2sc3nc4c(cc3c2N)CN(Cc2ccccc2)CC4)c1
- GI50 [1]: 2.4 µM
- TGI [1]: 33.3 µM
- CC50 [1]: > 100 µM
- GI50 [2]: 11.7 µM
- TGI [2]: > 100 µM
- CC50 [2]: > 100 µM
- growth at 0.1 µM [3]: 102%
- growth at 0.01 µM [4]: 97%
- growth at 100 µM [5]: -52%
- growth at 0.01 µM [6]: 95%
- growth at 1 µM [7]: 73%
- growth at 0.01 µM [8]: 92%
- GI50 [9]: 2.15 µM
- LC50 [9]: > 100 µM
- TGI [9]: 31.9 µM
- growth at 0.1 µM [10]: 98%
- growth at 0.1 µM [11]: 95%
- GI50 [12]: 15.1 µM
- LC50 [12]: > 100 µM
- TGI [12]: > 100 µM
- GI50 [13]: 2.6 µM
- TGI [13]: 61.4 µM
- CC50 [13]: > 100 µM
- growth at 1 µM [14]: 78%
- growth at 1 µM [15]: 40%
- GI50 [16]: 4.62 µM
- TGI [16]: 47.3 µM
- CC50 [16]: > 100 µM
- growth at 0.1 µM [17]: 101%
- growth at 1 µM [18]: 81%
- growth at 0.1 µM [19]: 99%
- growth at 1 µM [20]: 81%
- growth at 1 µM [21]: 82%
- growth at 1 µM [22]: 79%
- growth at 100 µM [23]: -9%
- growth at 1 µM [24]: 88%
- growth at 100 µM [25]: -37%
- GI50 [26]: 1.74 µM
- LC50 (concentration killing 50% of cells) [26]: > 100 µM
- TGI [26]: > 100 µM
- growth at 0.1 µM [27]: 104%
- growth at 0.1 µM [28]: 88%
- growth at 100 µM [29]: -19%
- growth at 1 µM [30]: 77%
- growth at 0.1 µM [31]: 96%
- growth at 0.01 µM [32]: 88%
- growth at 1 µM [33]: 96%
- growth at 0.01 µM [34]: 99%
- growth at 0.1 µM [35]: 92%
